The source of these data is ChEMBL document CHEMBL4020725, “Design and synthesis of novel xanthine derivatives as potent and selective A2B adenosine receptor antagonists for the treatment of chronic inflammatory airway diseases” (Eur J Med Chem, 2017).

Bounds are passed on as bounds.

One assay deals with T1, Adenosine receptor A2b (Homo sapiens, UniProt P29275).
T1 sequence (P29275 whole entry): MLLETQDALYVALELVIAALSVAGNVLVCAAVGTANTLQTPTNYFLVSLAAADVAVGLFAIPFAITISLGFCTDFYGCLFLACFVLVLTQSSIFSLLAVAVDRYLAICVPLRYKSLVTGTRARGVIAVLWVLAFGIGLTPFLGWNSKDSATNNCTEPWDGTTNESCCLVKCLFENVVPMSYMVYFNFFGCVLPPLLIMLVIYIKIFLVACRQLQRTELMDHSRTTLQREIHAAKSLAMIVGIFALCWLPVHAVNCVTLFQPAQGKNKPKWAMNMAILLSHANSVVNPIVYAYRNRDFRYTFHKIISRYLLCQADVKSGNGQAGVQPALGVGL
Put plainly: Displacement of [3H]-MRS-1754 from human adenosine A2B receptor expressed in HEK293 cell membranes after 90 mins. In short, it runs like this:
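Membranes from HEK-293 cells stably expressing human A2B, ADA-treated, incubated with 1.6 nM [3H]-MRS-1754 in 50 mM Tris pH 6.5, 5 mM MgCl2, 1 mM EDTA, 1 U/ml ADA. Incubation 90 min at room temperature. Filtration; nonspecific binding with 100 µM NECA. Eight compound concentrations, each in triplicate; Ki derived by fitting.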

The target of assay [1] is T2, Adenosine receptor A3 (Homo sapiens) (UniProt P0DMS8).
T2 sequence (whole entry): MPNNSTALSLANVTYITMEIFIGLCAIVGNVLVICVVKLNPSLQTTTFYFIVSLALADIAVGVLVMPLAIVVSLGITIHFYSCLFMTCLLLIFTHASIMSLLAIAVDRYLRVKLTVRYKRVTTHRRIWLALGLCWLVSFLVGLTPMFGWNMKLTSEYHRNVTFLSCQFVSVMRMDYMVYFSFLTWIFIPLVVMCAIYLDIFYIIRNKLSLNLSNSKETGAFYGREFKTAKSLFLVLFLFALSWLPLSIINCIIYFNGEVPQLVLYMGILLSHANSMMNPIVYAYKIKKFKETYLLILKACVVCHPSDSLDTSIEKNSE
Description: Displacement of [3H]-HEMADO from human adenosine A3 receptor expressed in HEK293 cell membranes at 1 uM after 90 mins relative to control. In short, it runs like this: (§1)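 Membranes from HEK-293 cells stably transfected with human A1, A2A or A3 receptor, pretreated with 1 U/ml ADA. Membranes are incubated 90 min at room temperature with gentle agitation. Tracer and buffer per receptor: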

Assay [2] has as its target Adenosine receptor A2a (Homo sapiens) (UniProt P29274). Put plainly: Displacement of [3H]-ZM241385 from human adenosine A2A receptor expressed in HEK293 cell membranes at 0.1 uM after 90 mins relative to control. A digest of the protocol:
as §1

Assay [3] concerns the target T3, Adenosine receptor A1 (Homo sapiens) (UniProt P30542).
T3 sequence (whole entry): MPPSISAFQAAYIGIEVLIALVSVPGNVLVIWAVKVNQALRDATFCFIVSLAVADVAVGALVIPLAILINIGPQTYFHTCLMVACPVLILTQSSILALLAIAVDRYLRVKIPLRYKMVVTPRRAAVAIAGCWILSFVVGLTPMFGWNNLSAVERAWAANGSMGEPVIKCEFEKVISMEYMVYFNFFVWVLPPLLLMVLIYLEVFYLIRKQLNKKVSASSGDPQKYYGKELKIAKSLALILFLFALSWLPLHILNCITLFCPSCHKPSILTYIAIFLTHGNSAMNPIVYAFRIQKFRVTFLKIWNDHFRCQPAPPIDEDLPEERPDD
Description: Displacement of [3H]-DPCPX from human adenosine A1 receptor expressed in HEK293 cell membranes at 0.1 uM after 90 mins relative to control. A digest of the protocol:
as §1

Sequence of Adenosine receptor A2a (Homo sapiens) (P29274 whole entry): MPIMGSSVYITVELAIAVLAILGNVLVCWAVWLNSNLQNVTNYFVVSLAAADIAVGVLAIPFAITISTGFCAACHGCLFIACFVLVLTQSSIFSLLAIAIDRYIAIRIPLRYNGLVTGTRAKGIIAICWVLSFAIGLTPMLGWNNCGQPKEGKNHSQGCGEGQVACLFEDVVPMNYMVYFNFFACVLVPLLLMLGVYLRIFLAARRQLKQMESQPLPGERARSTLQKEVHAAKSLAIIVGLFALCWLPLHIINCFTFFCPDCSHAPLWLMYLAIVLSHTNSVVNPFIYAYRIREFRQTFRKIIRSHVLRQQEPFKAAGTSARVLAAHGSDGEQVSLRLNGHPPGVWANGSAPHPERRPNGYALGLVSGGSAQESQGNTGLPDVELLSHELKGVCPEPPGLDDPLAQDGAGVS

As to `CCCn1c(=O)c2[nH]c(-c3cnn(CC#CCN4CCCC4)c3)nc2n(CCC)c1=O`, the Ki on Adenosine receptor A2b (read-out: Ki) stood at 120 nM. Moreover, the inhibition in assay [1] turned out to be 59%; in assay [2], 67%; in assay [3] it was 66%.

As to `CCCn1c(=O)c2[nH]c(-c3cnn(CC#CCN4CCN(C)CC4)c3)nc2n(CCC)c1=O`, the Ki at Adenosine receptor A2b (read-out: Ki) is 83 nM. For the same compound, the inhibition in assay [1] was 79%; in assay [2] it was 73%; in assay [3], 55%.

With `CCCn1c(=O)c2[nH]c(-c3ccc(OCC#Cc4ccc(F)cc4)cc3)nc2n(CCC)c1=O`, the Ki result at Adenosine receptor A2b (hek293) was “Nd(Insoluble)”.

For `CCCn1c(=O)c2[nH]c(-c3cnn(CC#Cc4ccc(C(=O)O)cc4)c3)nc2n(CC)c1=O`, the Ki at Adenosine receptor A2b (read-out: Ki) came to 130 nM.

In the case of `CCCn1c(=O)c2[nH]c(-c3cnn(CC#CCN4CCN(c5cccc(C(F)(F)F)c5)CC4)c3)nc2n(CCC)c1=O`, at Adenosine receptor A2b (read-out: Ki), the Ki is 12 nM. The inhibition in assay [1] turned out to be 31%; in assay [2] it was 10%; in assay [3], 69%.

In the case of `CCCn1c(=O)c2[nH]c(-c3cc(OCC#Cc4cccc(C(F)(F)F)c4)n(C)n3)nc2n(CCC)c1=O`, the Ki entry at Adenosine receptor A2b (hek293) is reported as “Nd(Insoluble)”.

With `CCCn1c(=O)c2[nH]c(-c3cnn(CC#Cc4ccc(C)cc4)c3)nc2n(CCC)c1=O`, the inhibitory constant (Ki) at Adenosine receptor A2b (read-out: Ki) worked out at 6.5 nM. Moreover, the inhibition stood at 0% in assay [1], 33% in assay [2] and 70% in assay [3].

Consider `CCCn1c(=O)[nH]c2nc(-c3cnn(CC#Cc4ccc(F)cc4)c3)[nH]c2c1=O`, for which, on Adenosine receptor A2b (read-out: Ki), the Ki amounted to 1.6 nM. The inhibition is 0% in assay [1], 55% in assay [2] and 77% in assay [3].

As for `CCCn1c(=O)c2[nH]c(-c3cnn(CC#CCN4CCOCC4)c3)nc2n(CCC)c1=O`, on Adenosine receptor A2b (read-out: Ki), the Ki was found to be 330 nM. Also, the inhibition in assay [1] was determined as 51%; in assay [2], 39%; in assay [3] it was 28%.

Consider `CCCn1c(=O)c2[nH]c(-c3cnn(CC#Cc4ccc(OC(F)(F)F)cc4)c3)nc2n(CCC)c1=O`, for which the Ki on Adenosine receptor A2b (read-out: Ki) turned out to be 5.5 nM. Also, the inhibition in assay [1] is 37%; in assay [2] it was 51%; in assay [3] it was 92%.

Turning to `CCCn1c(=O)c2[nH]c(-c3cnn(CC#Cc4cccc(C#N)c4)c3)nc2n(CCC)c1=O`, the Ki on Adenosine receptor A2b (read-out: Ki) turned out to be 3.7 nM. The inhibition in assay [1] came to 0%; in assay [2], 84%; in assay [3], 52%.

`CCCn1c(=O)[nH]c2nc(-c3cnn(CC#Cc4ccc(C(F)(F)F)cc4)c3)[nH]c2c1=O`: the inhibition constant Ki at Adenosine receptor A2b (read-out: Ki) worked out at 1.3 nM. Further, the results for the inhibition in assay [1], in assay [2] and in assay [3] were 15%, 39% and 89%, respectively.

For the compound `CCCn1c(=O)c2[nH]c(-c3cnn(CC#Cc4cccc(OC)c4)c3)nc2n(CCC)c1=O`, the Ki on Adenosine receptor A2b (read-out: Ki) is 6.3 nM. Further, the inhibition in assay [1] was found to be 21%; in assay [2], 74%; in assay [3], 57%.

Turning to `CCCn1c(=O)c2[nH]c(-c3cnn(CC#Cc4cccc(F)c4)c3)nc2n(CC)c1=O`, at Adenosine receptor A2b (read-out: Ki), the Ki worked out at 7.4 nM. The inhibition in assay [1] came out at 23%; in assay [2], 58%; in assay [3], 73%.

Turning to `CCCn1c(=O)c2[nH]c(-c3cnn(CC#Cc4ccc(F)cc4)c3)nc2n(CC)c1=O`, the Ki on Adenosine receptor A2b (read-out: Ki) worked out at 7.3 nM. In addition, the inhibition in assay [1] turned out to be 33%; in assay [2], 56%; in assay [3], 92%.

As for `CCCn1c(=O)c2[nH]c(-c3cnn(CC#Cc4ccc(C(=O)O)cc4)c3)nc2n(CCC)c1=O`, at Adenosine receptor A2b (read-out: Ki), the Ki stood at 17.6 nM. The inhibition in assay [1] turned out to be 25%; in assay [2] it was 44%; in assay [3], 19%.

On to `CCCn1c(=O)c2[nH]c(-c3cnn(CC#Cc4ccc(C(F)(F)F)cc4)c3)nc2n(CCC)c1=O`, for which the Ki at Adenosine receptor A2b (read-out: Ki) was found to be 1.5 nM. The figures for the inhibition in assay [1], in assay [2] and in assay [3] were 12%, 30% and 84%, respectively.

On to `CCCn1c(=O)c2[nH]c(-c3cc(OCC#Cc4ccc(C(F)(F)F)cc4)no3)nc2n(CCC)c1=O`, for which the Ki result at Adenosine receptor A2b (hek293) is given as “Nd(Insoluble)”.

On to `CCCn1c(=O)c2[nH]c(-c3cnn(CC#CC4(O)CCCCC4)c3)nc2n(CCC)c1=O`, for which, at Adenosine receptor A2b (read-out: Ki), the Ki amounted to 100 nM.

As to `CCCn1c(=O)c2[nH]c(-c3cnn(CC#Cc4ccc(F)cc4)c3)nc2n(CCC)c1=O`, the Ki on Adenosine receptor A2b (read-out: Ki) was 5.9 nM. Moreover, the results for the inhibition in assay [1], in assay [2] and in assay [3] were 19%, 66% and 105%, respectively.

As for `CCCn1c(=O)[nH]c2nc(-c3cnn(CC#Cc4cccc(C(=O)O)c4)c3)[nH]c2c1=O`, the inhibition constant (Ki) at Adenosine receptor A2b (read-out: Ki) turned out to be 48 nM.

For `C#CCn1cc(-c2nc3c([nH]2)c(=O)n(CCC)c(=O)n3CCC)cn1`, on Adenosine receptor A2b (read-out: Ki), the Ki stood at 62 nM. Further, the values for the inhibition in assay [1], in assay [2] and in assay [3] were 32%, 69% and 56%, respectively.

For `CCCn1c(=O)c2[nH]c(-c3cc(OCC#Cc4cccc(OC(F)(F)F)c4)no3)nc2n(CCC)c1=O`, the Ki at Adenosine receptor A2b (read-out: Ki) was > 600 nM.

Regarding `CCCn1c(=O)c2[nH]c(-c3ccc(OCC#Cc4cccc(F)c4)cc3)nc2n(CCC)c1=O`, the inhibition constant Ki on Adenosine receptor A2b (read-out: Ki) is > 1000 nM.

As for `CCCn1c(=O)c2[nH]c(-c3cnn(CC#Cc4ccc(OC(F)(F)F)cc4)c3)nc2n(CC)c1=O`, the inhibition constant Ki on Adenosine receptor A2b (read-out: Ki) amounted to 9.9 nM. Also, the values for the inhibition in assay [1], in assay [2] and in assay [3] were 32%, 49% and 84%, respectively.

On to `CCCn1c(=O)c2[nH]c(-c3cnn(CC#Cc4cccc(C)c4)c3)nc2n(CCC)c1=O`, for which, on Adenosine receptor A2b (read-out: Ki), the inhibition constant Ki amounted to 5 nM. In addition, the inhibition in assay [1] came to 9%; in assay [2], 55%; in assay [3], 57%.

In the case of `CCCn1c(=O)c2[nH]c(-c3ccc(OCC#Cc4ccc(OC(F)(F)F)cc4)cc3)nc2n(CCC)c1=O`, the Ki on Adenosine receptor A2b (read-out: Ki) is > 600 nM.

As for `CCCn1c(=O)c2[nH]c(-c3cc(OCC#Cc4ccc(OC(F)(F)F)cc4)n(C)n3)nc2n(CCC)c1=O`, at Adenosine receptor A2b (hek293), the inhibition constant Ki entry was “Nd(Insoluble)”.

Take `CCCn1c(=O)c2[nH]c(-c3cnn(CC#CCN4CCCCC4)c3)nc2n(CCC)c1=O`: at Adenosine receptor A2b (read-out: Ki), the Ki was found to be 140 nM. Further, the inhibition worked out at 73% in assay [1], 74% in assay [2] and 64% in assay [3].

With `CCCn1c(=O)c2[nH]c(-c3cnn(CC#Cc4ccc(C(=O)OCC)cc4)c3)nc2n(CCC)c1=O`, on Adenosine receptor A2b (read-out: Ki), the Ki came out at 3.5 nM. The inhibition is 27% in assay [1], 19% in assay [2] and 80% in assay [3].

For `CCCn1c(=O)c2[nH]c(-c3ccc(OCC#Cc4ccc(C(F)(F)F)cc4)cc3)nc2n(CCC)c1=O`, the Ki result at Adenosine receptor A2b (hek293) is “Nd(Insoluble)”.

For the compound `CCCn1c(=O)c2[nH]c(-c3cc(OCC#Cc4cccc(C(F)(F)F)c4)no3)nc2n(CCC)c1=O`, the Ki at Adenosine receptor A2b (read-out: Ki) was > 600 nM.

Turning to `CCCn1c(=O)c2[nH]c(-c3cnn(CC#CC4(O)CCCC4)c3)nc2n(CCC)c1=O`, the inhibition constant (Ki) on Adenosine receptor A2b (read-out: Ki) turned out to be 79 nM.

Consider `CCCn1c(=O)c2[nH]c(-c3cc(OCC#Cc4cccc(F)c4)no3)nc2n(CCC)c1=O`, for which the Ki at Adenosine receptor A2b (read-out: Ki) amounted to 55 nM.

Consider `CCCn1c(=O)c2[nH]c(-c3cc(OCC#Cc4ccc(F)cc4)no3)nc2n(CCC)c1=O`, for which the Ki on Adenosine receptor A2b (read-out: Ki) turned out to be 15 nM.

On to `CCCn1c(=O)c2[nH]c(-c3cnn(CC#Cc4cccc(C(=O)O)c4)c3)nc2n(CC)c1=O`, for which, at Adenosine receptor A2b (read-out: Ki), the Ki stood at 190 nM.

Take `CC#CCn1cc(-c2nc3c([nH]2)c(=O)n(CCC)c(=O)n3CCC)cn1`: the inhibitory constant (Ki) on Adenosine receptor A2b (read-out: Ki) was found to be 23 nM. Also, the inhibition in assay [2] turned out to be 60%; in assay [3], 42%.

Turning to `CCCn1c(=O)c2[nH]c(-c3ccc(OCC#Cc4cccc(OC(F)(F)F)c4)cc3)nc2n(CCC)c1=O`, the Ki entry at Adenosine receptor A2b (hek293) is “Nd(Insoluble)”.
